# Results of several laboratories.
# gag-pol integrase: Gag-Pol polyprotein, integrase (gag-pol, Human immunodeficiency virus 1, UniProt P12497)
# IDE: Insulin-degrading enzyme (IDE, Homo sapiens, UniProt P14735)
# JAK3: Tyrosine-protein kinase JAK3 (JAK3, Homo sapiens, UniProt P52333)
# Ptgs2: Prostaglandin G/H synthase 2 (Ptgs2, Mus musculus, UniProt Q05769)
# MET: Hepatocyte growth factor receptor (MET, Homo sapiens, UniProt P08581)
# TGFBR1: TGF-beta receptor type-1 (TGFBR1, Homo sapiens, UniProt P36897)
# MMP1: Interstitial collagenase (MMP1, Homo sapiens, UniProt P03956)
# P2RX7: P2X purinoceptor 7 (P2RX7, Homo sapiens, UniProt Q99572)
# HDAC3: Histone deacetylase 3 (HDAC3, Homo sapiens, UniProt O15379)
Structure (SMILES),target,test,IC50 [µM]
Cc1nc2ccc(Br)cc2c(-c2ccc(Cl)cc2)c1C(OC(C)(C)C)C(=O)O (centres unmarked),gag-pol integrase,"enzyme activity, inhibitor, TR-FRET",0.12
COC(=O)c1ccc(NC(=O)NC2=CC(=O)CC(C)(C)C2)cc1,"crk3 (Leishmania mexicana, UniProt O15851)","enzyme activity, inhibitor, radiometric",3.3
CC(C)(C)OC(=O)[C@H](Cc1c[nH]cn1)NC(=O)CN(CCCc1ccccc1)CC(=O)O,IDE,"enzyme activity, inhibitor, fluorescence",0.4
CNC(=O)c1cc2c(Oc3ccc(NC(=O)C4(C(=O)Nc5ccc(F)cc5)CC4)cc3)ccnc2cc1OC,"Hepatocyte growth factor receptor (MET, Homo sapiens, UniProt P08581, Y1230H)","enzyme activity, inhibitor, radiometric",0.005
CC(C)(C)n1nc(-c2ccc3nc(OC4CC4)ccc3c2)c(C(N)=O)c1N,JAK3,cell-free assay,> 10
CC/C=C\C/C=C\C/C=C\C/C=C\C/C=C\CCCC(=O)O,"POLE (Homo sapiens, UniProt Q07864)","enzyme activity, inhibitor",35
O=C(O)[C@H](Cc1ccccc1)NC(=O)C1(c2ccccc2)CCN(S(=O)(=O)c2ccccc2)CC1,gag-pol integrase,"enzyme activity, inhibitor, TR-FRET",189
CC(C(=O)O)c1cccc(C(=O)c2ccccc2)c1 (centres unmarked),Ptgs2,"enzyme activity, inhibitor",0.72
COC(=O)CN(CC(=O)N[C@@H](Cc1c[nH]cn1)C(=O)OC)Cc1ccccc1,IDE,"enzyme activity, inhibitor, fluorescence",> 100
Cc1cc(Oc2ccc(NC(=O)c3sc(-c4ccccc4)nc3C)cc2)c2nncn2n1,MET,"enzyme activity, inhibitor, mobility shift",0.88
Cc1cnc(-c2ccc(-c3ccc(NC(=O)Nc4c(F)cc(F)cc4F)cc3F)c3c2C(=O)NC3)[nH]1,"Serine/threonine-protein kinase 4 (STK4, Homo sapiens, UniProt Q13043)","enzyme activity, inhibitor",0.0021
O=C(O)CC1=C/C(=C\c2cccc(-c3ccc(F)cc3)n2)c2ccc(F)cc21,Ptgs2,"enzyme activity, inhibitor",0.67
COc1cccc(F)c1Cn1cnc(-c2ccc(F)cc2)c1-c1ccncc1,TGFBR1,"cell-free assay, TR-FRET",1.23
NC(=O)[C@H](Cc1c[nH]cn1)NC(=O)CN(CC(=O)O)Cc1ccccc1,IDE,"enzyme activity, inhibitor, fluorescence",1.4
Cc1cc(Oc2ccc(NC(=O)c3sc(-c4ccccn4)nc3C)cc2F)c2nncn2n1,MET,"enzyme activity, inhibitor, mobility shift",0.9
COc1ccc(S(=O)(=O)N2Cc3cc(O)c(O)cc3CC2C(=O)NO)cc1 (centres unmarked),MMP1,"enzyme activity, inhibitor",10
COc1ccc2c(Oc3ccc4c(C(=O)Nc5ccccc5N)cccc4c3)ccnc2c1,JAK3,"enzyme activity, inhibitor",> 0.5
NC(=O)NCCC[C@@H](NS(=O)(=O)c1ccc(OCc2cc(Br)cc(Br)c2)cc1)C(=O)NO,MMP1,"enzyme activity, inhibitor, fluorescence",> 500
CC(C)(C)OC(=O)[C@H](Cc1c[nH]cn1)NC(=O)CN(CC(=O)O)Cc1ccccc1,IDE,"enzyme activity, inhibitor, fluorescence",0.8
Sc1nnc(-c2cc(-c3ccccc3)nc3ccccc23)o1,P2RX7,"calcium signal, antagonist",7.27
Cc1cc(Oc2ccc(NC(=O)c3sc(-c4ccccc4)nc3C)cc2F)c2nncn2n1,MET,"enzyme activity, inhibitor, mobility shift",0.63
CC(C)C[C@H](NC(=O)[C@H](Cc1ccccc1)NC(=O)[C@H](Cc1ccc(O)cc1)NC(=O)CNC(=O)[C@H](CCCNC(=N)N)NC(=O)[C@H](CO)NC(=O)[C@H](CCC(N)=O)NC(=O)[C@H](CO)NC(=O)[C@H](C)NC(=O)[C@H](Cc1ccccc1)NC(=O)[C@@H]1CCCN1C(=O)[C@H](CO)NC(=O)[C@H](CCC(N)=O)NC(=O)[C@H](Cc1ccccc1)NC(=O)[C@H](CCC(=O)O)NC(=O)[C@H](CCC(=O)O)NC(=O)[C@H](CC(=O)O)NC(=O)[C@@H](NC(=O)[C@H](CCCNC(=N)N)NC(=O)[C@@H](N)Cc1ccccc1)C(C)C)C(=O)N[C@@H](Cc1ccccc1)C(=O)N[C@@H](CCCNC(=N)N)C(=O)N1CCC[C@H]1C(=O)N[C@@H](CCCNC(=N)N)C(=O)N[C@@H](CC(N)=O)C(N)=O,"Neuromedin-U receptor 2 (NMUR2, Homo sapiens, UniProt Q9GZQ4)","ligand displacement, radioligand",0.000219
O=C(O)C1=CC(=C(c2ccc(O)c(C(=O)O)c2)c2ccc(O)c(C(=O)O)c2)C=CC1=O,"Lysosomal acid lipase/cholesteryl ester hydrolase (LIPA, Homo sapiens, UniProt P38571)","enzyme activity, inhibitor",1.34
CNCCCC(c1ccccc1)(c1ccccc1)c1ccccc1,"Kinesin-like protein KIF11 (KIF11, Homo sapiens, UniProt P52732)","ATPase activity, inhibitor",0.386
O=C(Nc1ccccc1OS(=O)(=O)c1cccs1)c1ccc2ncccc2c1,P2RX7,"calcium signal, antagonist",2.48
Cc1noc([C@H](Cc2c[nH]cn2)NC(=O)CN(CCCc2ccccc2)CC(=O)O)n1,IDE,"enzyme activity, inhibitor, fluorescence",0.5
Cc1cc(Oc2ccc(NC(=O)c3sc(-c4ccncc4)nc3C)cc2F)c2nncn2n1,MET,"enzyme activity, inhibitor, mobility shift",0.65
C[C@H]1C[C@@H](N2C(=N)N[C@](C)(c3cccc(Nc4ccc(C5CC5)nc4)c3Cl)CC2=O)CCO1,"Sodium channel protein type 10 subunit alpha (SCN10A, Homo sapiens, UniProt Q9Y5Y9)","ion current, inhibitor, patch clamp",8
Cc1ccc(/C=C2\C=C(CC(=O)O)c3cc(F)ccc32)cc1,Ptgs2,"enzyme activity, inhibitor",~26
CC(C)C[C@H]1CC(=O)N[C@@H](C)C(=O)N[C@@H](CCCCCC(=O)O)C(=O)N[C@@H](Cc2c[nH]c3ccccc23)C(=O)N1,HDAC3,"enzyme activity, inhibitor",0.6
CN1CCN(c2ccc(Nc3ncc4cc(C#N)c(=O)n(C5CCCC5)c4n3)cc2)CC1,TGFBR1,"enzyme activity, inhibitor",1.84
Cc1ccc(-n2nc(C(C)(C)C)cc2NC(=O)Nc2ccc(OCCN3CCOCC3)c3ccccc23)cc1,"Potassium voltage-gated channel subfamily A member 5 (KCNA5, Homo sapiens, UniProt P22460)","ion current, inhibitor",1.1
O=C(O)CN(CC(=O)N[C@@H](Cc1c[nH]cn1)C(=O)NCc1ccccc1)Cc1ccccc1,IDE,"enzyme activity, inhibitor, fluorescence",1.4
NC(=O)c1ccc[n+]([C@@H]2O[C@H](COP(=O)([O-])OP(=O)(O)OC[C@H]3O[C@@H](n4cnc5c(N)ncnc54)[C@H](O)[C@@H]3O)[C@@H](O)[C@H]2O)c1,"Protein mono-ADP-ribosyltransferase PARP3 (PARP3, Homo sapiens, UniProt Q9Y6F1)","enzyme activity, inhibitor",5
Cc1ccc(C(=O)Nc2ccc(Oc3cc4cnn(C)c4cc3-c3cn[nH]c3)c(F)c2)c(=O)n1-c1ccc(F)cc1,"Macrophage colony-stimulating factor 1 receptor (CSF1R, Homo sapiens, UniProt P07333)","enzyme activity, inhibitor, radiometric",0.032
COC(=O)[C@H](CCCNC(=N)N)NC(=O)CN(CC(=O)O)Cc1ccccc1,IDE,"enzyme activity, inhibitor, fluorescence",36.3
Cc1ccc(S(=O)(=O)Oc2ccccc2NC(=O)c2ccc3ncccc3c2)cc1,P2RX7,"calcium signal, antagonist",1.49
CC[C@H](C)[C@H](NC(C)=O)C(=O)N[C@@H](CCC(=O)O)C(=O)N[C@H](C(=O)N[C@H](C=O)CC(=O)O)[C@@H](C)O,"Caspase-9 (CASP9, Homo sapiens, UniProt P55211)","enzyme activity, inhibitor",0.0217
Cc1[nH]c(/C=C2\C(=O)Nc3ccc(S(=O)(=O)N(C)c4cccc(Cl)c4)cc32)c(C)c1C(=O)N1CCN(C)CC1,"Hepatocyte growth factor receptor, non-phosphorylated (MET, Homo sapiens, UniProt P08581)","enzyme activity, inhibitor, TR-FRET",0.005
O=C(Nc1ccn(Cc2ccc(O)cc2C(F)(F)F)n1)c1c(F)cccc1F,P2RX7,ion current,> 10
O=C(O)[C@H](Cc1ccc2ccccc2c1)NC(=O)C1(c2ccc(F)cc2)CCN(S(=O)(=O)c2ccccc2)CC1,gag-pol integrase,"enzyme activity, inhibitor, TR-FRET",150
COC(=O)[C@H](Cc1c[nH]cn1)NC(=O)CN(CC(=O)O)Cc1ccc(C(F)(F)F)cc1,IDE,"enzyme activity, inhibitor, fluorescence",2
CCC[C@H](NC(=O)C1CN(C)C1)c1ncc(-c2cc3ccccc3nc2OC)[nH]1,HDAC3,"enzyme activity, inhibitor, fluorescence",0.16
Sc1nnc(-c2ccccn2)o1,P2RX7,"calcium signal, antagonist",11.8
Oc1c2ccccc2c2c3c(cccc13)N=N2,JAK3,"enzyme activity, inhibitor",0.344
FC(F)(F)c1cccc(-c2nnc(S)o2)c1,P2RX7,"calcium signal, antagonist",1.5
CC1(COc2ccc(CC3SC(=O)NC3=O)cc2)CCCCC1 (centres unmarked),"Peroxisome proliferator-activated receptor alpha (PPARA, Homo sapiens, UniProt Q07869)","ligand displacement, TR-FRET",377
